Screening results (PubChem BioAssay)
Most compounds without a hit are left out; they make up all but 3.5% or so of the library.
RGS4 inh: human RGS4 inhibition; P49798; 310,000 tested, 0.45% active; B-score at 10 µM; HEK293 M3R/RGS4 inducible, Fluo-4 calcium flux; hits give high values; triggered by carbachol at its EC20;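 active = B-score, a plate-corrected calcium signal, over three deviations above library mean, with baseline fluorescence within five deviations of library mean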;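 also: RGS4 expression induced by doxycycline in cells with stable M3 receptor; B-score is computed from the integrated fluorescence ratio over baseline after carbachol; higher B-score means a larger calcium signal and so more RGS4 inhibition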
Target sequence (P49798 whole entry, looked up): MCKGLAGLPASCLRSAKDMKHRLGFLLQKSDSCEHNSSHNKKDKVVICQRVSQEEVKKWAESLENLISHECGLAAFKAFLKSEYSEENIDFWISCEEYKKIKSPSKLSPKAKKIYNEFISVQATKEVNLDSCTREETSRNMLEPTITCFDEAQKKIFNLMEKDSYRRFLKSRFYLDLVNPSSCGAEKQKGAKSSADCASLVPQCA
MrgX1 ag: activates human MrgX1 receptor signaling. MrgX1-HEK293 cells, Fluo-4 calcium fluorescence, agonist mode; hits give high values. 310,000 tested, 0.44% active. B-score at 10 µM;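 active = calcium response B-score plate-corrected fluorescence ratio at least 3 library SD, with starting fluorescence B-score inside 5 SD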
Target sequence (Q96LB2 whole entry, looked up): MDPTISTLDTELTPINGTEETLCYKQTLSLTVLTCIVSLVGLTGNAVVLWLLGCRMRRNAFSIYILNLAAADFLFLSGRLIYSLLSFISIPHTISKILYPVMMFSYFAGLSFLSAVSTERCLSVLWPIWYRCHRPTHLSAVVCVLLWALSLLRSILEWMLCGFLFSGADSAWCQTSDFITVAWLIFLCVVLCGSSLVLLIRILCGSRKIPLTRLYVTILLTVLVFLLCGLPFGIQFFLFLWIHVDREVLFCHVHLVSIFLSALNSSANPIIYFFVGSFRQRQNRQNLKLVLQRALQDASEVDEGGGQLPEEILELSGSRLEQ
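Assay system: MrgX1-expressing HEK293 cells / Amount: fifteen thousand cells per well / Doses: test compound in the initial addition of three / Timing: cells plated overnight, dye loaded 0.5 h 37 °C, 0.5 h room temperature / Technique: kinetic calcium dye fluorescence, Fluo-4 NW / Control set: positive and negative controls per plate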
MrgX1 antag: antagonists of human MrgX1 receptor. MRGX1-HEK293 calcium flux, Fluo-4, BAM8-22 antagonism; hits give low values. B-score at 10 µM. 310,000 tested, 1.3% active. AID 588676;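 active = calcium-response B-score plate-corrected more than 3 library SD below zero, starting fluorescence within 5 deviations, no agonist response on first addition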;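 also: peak minus trough fluorescence over baseline after final BAM8-22 challenge near maximal dose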
MrgX1 allo act: human MrgX1 positive allosteric modulation, primary screen. Q96LB2. MrgX1-HEK293, Fluo-4 calcium flux, FDSS; hits give high values. B-score at 10 µM. 310,000 tested, 0.63% active. AID 588675;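 active = plate-corrected calcium response at least 3 library SD above typical, normal starting fluorescence, not activating the receptor alone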;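 also: compound read alongside a low EC10 to EC30 dose of BAM8-22 agonist; peak minus trough fluorescence over baseline measured at the second addition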
RGS4 act: potentiators or activators of RGS4. AID 463111. B-score at 10 µM. HEK293 M3R/inducible RGS4, carbachol calcium flux Fluo4; hits give low values. 310,000 tested, 0.92% active;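 active = B-score of the integrated calcium signal more than 4 SD below the library mean, with starting fluorescence not abnormally high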;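 also: negative B-score means reduced calcium response which marks RGS4 activation or potentiation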
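Assay system: HEK293 FlpIn-TREx cells, stable M3R, doxycycline-inducible RGS4 / Probe or stimulus: carbachol, ECmax concentration / Times: overnight RGS4 induction, 30 min dye load 37 °C, 20 min compound RT / Signal: kinetic calcium fluorescence imaging with Fluo4-AM dye, 2 µM / Measure: Agonist-evoked peak-minus-minimum fluorescence over baseline, integrated ratio, B score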
MrgX1 PAM conf: confirmation of human MrgX1 receptor positive allosteric modulators | shares compounds with MrgX1 allo act | MrgX1-HEK293, Fluo-4 calcium fluorescence, FDSS | activation (ratio percentage), % at 10 µM | 1,200 tested, 13% active;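 active = ratio at least 3 SD above the weak peptide control, stable starting fluorescence, no direct agonism earlier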;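 also: compound followed by low BAM8-22 agonist challenge near EC20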
MrgX1 ant reconf: reconfirmed antagonist of human MrgX1 receptor signaling. shares compounds with MrgX1 antag. MrgX1-HEK293, BAM8-22 calcium flux, Fluo-4; hits give low values. remaining BAM8-22 calcium response % of control (hits give low values), % at 10 µM. 2,300 tested, 19% active. AID 602420;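 active = remaining agonist calcium response no higher than 100% minus 3 SD of agonist-only control wells, with starting fluorescence near control levels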;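 also: agonist BAM8-22 given at a near maximal EC90 to ECmax level; peak minus minimum fluorescence divided by baseline after agonist addition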
HEK293 Ca flux: MrgX1 antagonist counter-screen hit in parental HEK293 cells; shares compounds with MrgX1 antag; Fluo-4 calcium fluorescence, FDSS; fluorescence ratio F(max-min)/F0 at 10 µM; 4,000 tested, 2% active;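 active = duplicate-averaged calcium fluorescence ratio at least three times the standard deviation of buffer wells, a nonspecific response in parental cells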
HEK293 Ca counter: activity in parental HEK293 cells without MrgX1. shares compounds with MrgX1 antag. 4,000 tested, 0.4% active. AID 624114. fluorescence ratio F(max-min)/F0 at 10 µM. parental HEK293 calcium flux, Fluo-4 fluorescence ratio; hits give high values;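 active = calcium fluorescence ratio, averaged over duplicates, at least 3 SD of the buffer-well ratio, meaning a nonspecific response in receptor-free cells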;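 also: untransfected parental HEK293 lacking MrgX1 used as counterscreen for MrgX1 allosteric activators; fluorescence change taken during the second addition on a kinetic imager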
HEK293 Ca cntr2: activity in parental HEK293 cells lacking MrgX1 receptor; shares compounds with MrgX1 antag; Fluo-4 calcium fluorescence (FDSS); hits give high values; fluorescence ratio F(max-min)/F0 at 10 µM; 4,000 tested, 8.7% active; AID 624115;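 active = calcium fluorescence ratio at least three times the spread of buffer wells, meaning a non-specific response in parental cells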
Hits are given with their value; i = inactive; nt = no result shown.

SMILES	RGS4 inh	MrgX1 ag	MrgX1 antag	MrgX1 allo act	RGS4 act	MrgX1 ant reconf	HEK293 Ca flux	HEK293 Ca counter	HEK293 Ca cntr2	others
O=C([O-])c1ccc(-[n+]2c(-c3ccccc3)cc(-c3ccccc3)cc2-c2ccccc2)cc1	i	i	i	i	i	nt	nt	nt	nt
CCCC(=O)NC(Oc1ccccc1Cl)C(Cl)(Cl)Cl (stereo unspecified)	i	i	i	i	i	nt	nt	nt	nt
C=CCN1C(=O)NC(=O)C(Cc2ccc(OC)c(OC)c2)C1=O (stereo unspecified)	i	i	-4.8	i	i	i	i	i	i
Cc1ccc(N=C(N(C)C)P(=O)(N(C)C)N(C)C)cc1	i	i	i	i	i	nt	nt	nt	nt
Cc1cc(Oc2ccc(C(F)(F)F)cc2[N+](=O)[O-])c2c3c(c(=O)oc2c1)CCC3	i	i	i	i	i	nt	nt	nt	nt
CN1CCc2nc3sc(C(=O)NC4CC4)c(N)c3cc2C1	i	i	-6.6	i	i	i	i	i	i
Ic1ccccc1CN[C@@H]1C2CCN(CC2)[C@@H]1C(c1ccccc1)c1ccccc1	nt	i	-15	i	nt	5.6%	i	i	i
CCCCn1c(=O)c(C(=O)NC(C)c2ccccc2)c(O)c2ccccc21 (stereo unspecified)	i	i	i	9.07	i	nt	i	50.1	i	MrgX1 PAM conf=i
Cc1cc(N2C(=O)CC(N3CCC(n4c(=O)[nH]c5ccccc54)CC3)C2=O)no1 (stereo unspecified)	i	i	-5.4	i	i	i	i	i	i
COc1ccc(N2CCN(C(CNC(=O)Oc3ccccc3)c3cccnc3)CC2)cc1 (stereo unspecified)	i	i	-6.9	i	i	i	i	i	i
O=c1[nH]c(=O)n(CCC2=CCCCC2)c(O)c1/C=N/Nc1ccccc1	i	i	i	i	i	nt	nt	nt	nt
CCN1C(=O)C(=Cc2ccc(C)s2)C(=O)N(CC)C1=S	i	i	i	i	i	nt	nt	nt	nt
CCn1cc(/C=c2/sc3n(c2=O)C2c4ccccc4OC(C)(N=3)C2C(=O)OC)c(C)n1 (stereo unspecified)	i	i	i	i	i	nt	nt	nt	nt
CN1C(=O)C(=Cc2ccc(N3CCOCC3)o2)C(=O)N(C)C1=O	i	i	i	i	i	nt	nt	nt	nt
CCCCCn1c(=O)c(C(=O)Nc2cccc(C)c2)c(O)c2ccccc21	i	i	-5.2	i	i	i	0.79	i	i
C=CCOC(=O)C1=C(C)OC(N)=C(C#N)[C@@]12C(=O)N(CC(N)=O)c1ccccc12	i	i	-5.7	i	i	i	i	i	i
Cn1c(O)c(C=NCCN2CCNCC2)c(=O)[nH]c1=O	i	i	i	i	i	nt	nt	nt	nt
O=C(c1ccc2c3c(cccc13)CC2)C1CCCN(Cc2ncc[nH]2)C1 (stereo unspecified)	i	i	-4.7	i	i	i	i	i	i
CCCCn1c(=O)c(C(=O)NCCc2ccccc2)c(O)c2ccccc21	i	i	i	8.09	i	nt	i	i	i	MrgX1 PAM conf=i
CN(C)CCN=Cc1c(O)n(-c2cccc(C(F)(F)F)c2)c(=O)[nH]c1=O	i	i	i	i	i	nt	nt	nt	nt
C=CCn1c(O)c(C(C)=NCc2ccc3c(c2)OCO3)c(=O)[nH]c1=O	i	i	-4.7	i	i	i	i	i	i
CC(NC1CCCCC1)C(O)C12CC3CC(CC(C3)C1)C2 (stereo unspecified)	i	i	i	i	i	nt	nt	nt	nt
CCCCCCC(Cl)(Cn1ccnc1)c1ccccc1 (stereo unspecified)	i	i	i	i	i	nt	nt	nt	nt
CCCN1CCC[C@@H](c2cccc(O)c2)C1	nt	i	-5.6	i	nt	80%	i	i	i
COc1ccccc1CN1CCN(Cc2ccc(Cl)cc2)CC1	i	i	-5.3	i	i	i	i	i	i
